Consider 2 substances from article PMC6422976 (Osteoporosis International, 2018).

The test system of one data set is serum calcium. The experiment in a line: Serum calcium. In kind it is in vivo, human. The note with it: for Serum-corrected calcium Cmax, mean / Serum-corrected calcium tmax, mean / Serum-corrected calcium AUC0-tlast, geom. mean / Serum-corrected calcium Cmax, geom. mean / Serum-corrected calcium AUC0-tlast, median / Serum-corrected calcium Cmax, median / Serum-corrected calcium tmax, median: single 20 μg/80 μL s.c. injection, healthy women, N = 53; for Serum-corrected calcium Cmax, mean / Serum-corrected calcium tmax, mean: arithmetic mean; for Serum-corrected calcium AUC0-tlast, geom. mean / Serum-corrected calcium Cmax, geom. mean: geometric mean. Put shortly:
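Serum drawn within 2.5 h before dosing and at 120, 180 and 240 min and 6, 8 and 12 h after a single 20 μg/80 μL s.c. dose. Total calcium measured photometrically via the NM-BAPTA complex under alkaline conditions (LLOQ 0.8 mg/dl). Values albumin-corrected as Ca (mmol/L) + ((40 − ALB (g/L)) × 0.02). AUC0-tlast, Cmax and tmax calculated.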

Data set [1] in a line: Comparative single-dose PK of teriparatide. The format is in vivo, human. The note with it: for tlast / Cmax / tmax / AUC0-tlast: single 20 μg/80 μL s.c. dose, N = 51; for tlast: AM ± SD; for Cmax: ELISA; for Cmax / AUC0-tlast: GM (GCV%); for tmax: Median (Minimum, Maximum); for AUC0-tlast: abdomen, PTH(1-34) ELISA. The method in brief:
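Randomised, double-blind, two-period, two-sequence cross-over in healthy women aged 18–55 y (BMI 18.5–27.0 kg/m2). Single 20 μg/80 μL s.c. abdominal injection of test or reference teriparatide at hour 0, with a 24 h washout. Plasma sampled pre-dose and at 10–240 min. High-sensitivity human PTH(1-34) ELISA. Non-compartmental parameters; ANOVA on ln values; geometric mean test/reference ratios with 94.12% CI (α 0.0294, two-stage design).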

For data set [2] the following is noted: after at least 12 months of treatment, 20 μg daily s.c. doses; cited from earlier work.
A short description of data set [3]: Safety: treatment emergent adverse events in healthy women. In kind it is in vivo, human. The following applies: single 20 μg s.c.; for TEAE: General disorders and administration site conditions: number of subjects (%). Put shortly: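 Healthy women received single 20 μg/80 μL s.c. injections in each cross-over period. Monitoring covered physical examinations, vital signs, ECGs, pulse oximetry, adverse events, injection-site reactions and clinical laboratory tests. Adverse events in the washout were assigned to the preceding treatment. Results were summarised per treatment arm as subject counts; Fisher's exact test.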

[4] abbreviates: geometric least-squares mean from ANOVA, single 20 μg s.c., healthy women.
The mark [5] stands for this setting: RGB-10/reference, two-stage design.
[6] abbreviates: RGB-10/reference, two-stage design, acceptance range 80.00–125.00%.
Setting [7] is: geometric mean ratio = 100 * (RGB-10/reference).

Take “teriparatide [Reference, reference compound]”: in the data set with serum calcium, the “Serum-corrected calcium Cmax, mean” value stood at 2.35 mmol/L; the “Serum-corrected calcium tmax, mean” value stood at 5.03 h; the “Serum-corrected calcium AUC0-tlast, geom. mean” value was determined as 27.61 mmol·h/L; the “Serum-corrected calcium Cmax, geom. mean” value came to 2.35 mmol/L. In addition, in the data set with serum calcium, the “Serum-corrected calcium AUC0-tlast, median” value is 27.56 mmol·h/L; the “Serum-corrected calcium Cmax, median” value is reported as 2.34 mmol/L; the “Serum-corrected calcium tmax, median” value worked out at 6.00 h. Besides, in data set [1] (setting [4]), the “AUC0-inf, geometric LSM” value worked out at 115.66 pg·h/mL; the “AUC0-tlast, geometric LSM” value amounted to 100.86 pg·h/mL; the “Cmax, geometric LSM” value was 90.18 pg/mL; the “t1/2, geometric LSM” value was 43.2 min. In data set [1] (healthy women), the tlast was found to be 2.58 ± 0.707 h; the Cmax was 89.2 (37.1%) pg/mL; the tmax is recorded as 0.417 (0.167, 0.667) h; the AUC0-tlast is 99.0 (35.0%) pg*h/mL. In addition, the “patients with anti-teriparatide antibodies” value in data set [2] was 2.8%. The “TEAE: General disorders and administration site conditions” value in data set [3] is listed as 8 (15%).

Turning to teriparatide [RGB-10], in the data set with serum calcium (RGB-10/reference), the “95% CIs of the GMR of corrected calcium” value is 99–101%, the “GMR of serum calcium AUC” value was 99.93% and the “GMR of serum calcium Cmax” value worked out at 99.87%. The “median difference of serum calcium tmax” value in the data set with serum calcium (RGB-10 versus reference) is 0.001. In addition, in the data set with serum calcium, the “Serum-corrected calcium Cmax, mean” value worked out at 2.35 mmol/L; the “Serum-corrected calcium tmax, mean” value came out at 5.21 h; the “Serum-corrected calcium AUC0-tlast, geom. mean” value was determined as 27.59 mmol·h/L; the “Serum-corrected calcium Cmax, geom. mean” value is listed as 2.35 mmol/L. In the data set on serum calcium, the “Serum-corrected calcium AUC0-tlast, median” value stood at 27.56 mmol·h/L; the “Serum-corrected calcium Cmax, median” value is recorded as 2.34 mmol/L; the “Serum-corrected calcium tmax, median” value was 6.00 h. Further, the bioequivalence conclusion result in data set [1] (94.12% CIs of GMRs of AUC0-tlast and Cmax within 80–125%) is on record as “bioequivalent”. For the same substance, in data set [1] (setting [5]), the “94.12% CI of GMR, AUC0-inf” value is 83.75–96.33% and the “94.12% CI of GMR, t1/2” value was 83.28–100.29%. Besides, in data set [1] (setting [6]), the “94.12% CI of GMR, AUC0-tlast” value is reported as 85.20–98.60% and the “94.12% CI of GMR, Cmax” value is given as 85.51–99.52%. Besides, the “extent, total extent and peak teriparatide exposure (AUC0-tlast, AUC0-inf, Cmax) lower than for the reference” value in data set [1] (based on GMR, plasma) fell in the range of 8 to 10%. Further, in data set [1] (setting [7]), the “GMR% AUC0-inf” value was found to be 89.82%, the “GMR% AUC0-tlast” value came out at 91.66%, the “GMR% Cmax” value worked out at 92.25% and the “GMR% t1/2” value is reported as 91.39%. In data set [1] (healthy women), the tlast is on record as 2.49 ± 0.729 h; the Cmax was 82.4 (40.1%) pg/mL; the tmax is on record as 0.334 (0.166, 0.585) h; the AUC0-tlast is given as 91.8 (40.9%) pg*h/mL. Also, in data set [1] (in vivo), the “half-life shorter than for the reference” value came to 9%, the “mean CL/F higher than for the reference product” value is “approximately 13%” and the “mean Vz/F compared with the reference” value is on record as “similar”. Also, in data set [3], the “TEAE: General disorders and administration site conditions” value was 13 (24%); the “serious adverse events (SAEs)” value was “no SAEs observed”.
